Test results from ChEMBL document CHEMBL1139469, “Synthesis and 3D QSAR of new pyrazolo[3,4-b]pyridines: potent and selective inhibitors of A1 adenosine receptors” (J Med Chem, 2005).

Experiments:
[1] = molecular target: Adenosine receptor A1 (Bos taurus) (UniProt P28190); test: Displacement of [3H]DPCPX from bovine adenosine A1 receptor in bovine cortical membranes
[2] = molecular target: T1, Adenosine receptor A1 (Bos taurus, UniProt P28190); test: Displacement of [3H]DPCPX from adenosine A1 receptor in bovine cerebral cortical membranes; assay type: cell membranes
T1 sequence (P28190 whole entry): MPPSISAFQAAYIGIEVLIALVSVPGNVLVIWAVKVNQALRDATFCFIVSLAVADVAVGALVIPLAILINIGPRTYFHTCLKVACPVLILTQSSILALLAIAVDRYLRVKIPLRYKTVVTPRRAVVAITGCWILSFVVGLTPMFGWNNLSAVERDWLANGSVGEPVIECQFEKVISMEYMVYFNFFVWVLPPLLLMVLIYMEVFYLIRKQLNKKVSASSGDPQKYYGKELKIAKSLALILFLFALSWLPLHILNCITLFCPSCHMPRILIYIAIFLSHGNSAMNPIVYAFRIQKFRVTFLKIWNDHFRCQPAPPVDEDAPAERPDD
Method in brief: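 [3H]DPCPX was displaced from A1 sites in bovine cortical membranes. Compounds were taken up in DMSO and diluted in assay buffer, with DMSO at 2% or less final. Ki used at least six concentrations across 3 orders of magnitude and was the mean ± SEM of three independent assays in triplicate.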

[3] = tested on: Adenosine receptor A2a (Bos taurus); test: Displacement of [3HCGS21680 from adenosine A2A receptor in bovine striatal membranes at 10 uM
[4] = molecular target: T2, Adenosine receptor A3 (Homo sapiens) (UniProt P0DMS8); test: Displacement of [125I]AB-MECA from human adenosine A3 receptor expressed in CHO cells at 10 uM
T2 sequence (whole entry): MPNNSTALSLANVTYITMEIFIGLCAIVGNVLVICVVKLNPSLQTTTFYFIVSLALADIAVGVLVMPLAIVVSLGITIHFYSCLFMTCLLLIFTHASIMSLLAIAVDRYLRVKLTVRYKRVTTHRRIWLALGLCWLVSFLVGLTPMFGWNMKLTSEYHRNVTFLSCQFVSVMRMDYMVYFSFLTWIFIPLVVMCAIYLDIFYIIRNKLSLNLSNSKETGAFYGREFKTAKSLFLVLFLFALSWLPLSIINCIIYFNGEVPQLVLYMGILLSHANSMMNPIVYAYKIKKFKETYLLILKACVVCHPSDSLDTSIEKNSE

Row | SMILES | Ki [1] [nM] | Ki [2] [nM] | inhibition [3] [%] | inhibition [4] [%]
1 | Oc1cc(-c2ccccc2)nc2ncccc12 | 15.8 | – | – | –
2 | Oc1ccc(-c2nnc3nc4ccccc4n3c2O)cc1O | 501 | – | – | –
3 | O=c1c(-c2ccco2)nnc2n(-c3ccccc3)c3ccccc3n12 | 316 | – | – | –
4 | O=c1c(-c2ccccc2)nnc2n(-c3ccccc3)c3ccccc3n12 | 20 | – | – | –
5 | O=c1n(-c2ccccc2)nc2c(NC3CCCCC3)nc3ccccc3n12 | 1.58 | – | – | –
6 | Cc1ccc2c(O)cc(-c3ccc(N)cc3)nc2n1 | 6.31 | – | – | –
7 | Cc1nnc2nc3ccccc3n2c1O | 3980 | – | – | –
8 | O=C(Nc1nc2ccccc2n2c(=O)n(-c3ccc(Cl)cc3)nc12)c1ccccc1 | 100 | – | – | –
9 | Cc1cccc(-n2nc3c(NC4CCCCC4)nc4ccccc4n3c2=O)c1 | 3.98 | – | – | –
10 | COc1ccc(-n2nc3c(N)nc4ccccc4n3c2=O)cc1 | 316 | – | – | –
11 | Cc1nnc2n(C)c3ccccc3n2c1=O | 10000 | – | – | –
12 | Oc1c(-c2ccccc2)nnc2nc3ccccc3n12 | 79.4 | – | – | –
13 | COc1ccc(-c2nnc3nc4ccccc4n3c2O)cc1OC | 2000 | – | – | –
14 | O=c1n(-c2cccc(F)c2)nc2c(NC3CCCC3)nc3ccccc3n12 | 1 | – | – | –
15 | O=C(Nc1ccccc1)Nc1nc2ccccc2n2c(=O)n(-c3ccc(Cl)cc3)nc12 | 50.1 | – | – | –
16 | Oc1ccc(-c2nnc3nc4ccccc4n3c2O)cc1 | 251 | – | – | –
17 | Cc1cc(O)c2ccc(=O)[nH]c2n1 | 10000 | – | – | –
18 | Oc1c(-c2ccco2)nnc2nc3ccccc3n12 | 251 | – | – | –
19 | Cc1cccc(-n2nc3c(N)nc4ccccc4n3c2=O)c1 | 20 | – | – | –

Next, values leading:

Row | Ki [1] [nM] | Ki [2] [nM] | inhibition [3] [%] | inhibition [4] [%] | SMILES
20 | 3160 | 2970 | – | – | CCCOC(=O)c1cnc2c(cnn2CC(Cl)c2ccccc2)c1N1CCCC1 (stereo unspecified)
21 | 50.1 | – | – | – | CCCc1cc(O)c2ccc(C)nc2n1
22 | 50.1 | – | – | – | O=c1[nH]nc2c(NCc3ccccc3)nc3ccccc3n12
23 | 2000 | – | – | – | CCCCNc1nc(SC)nc2c1cnn2CC(Cl)c1ccccc1 (stereo unspecified)
24 | 50.1 | 51 | 40 | – | CCCNc1c(C(=O)OC(C)CC)cnc2c1cnn2CC(Cl)c1ccccc1 (stereo unspecified)
25 | – | – | – | 2 | CCCOC(=O)c1cnc2c(cnn2CC(Cl)c2ccccc2)c1NC1CC1 (stereo unspecified)
26 | 0.631 | – | – | – | CN(C)c1ccc2c(O)cc(-c3ccccc3)nc2n1
27 | 251 | 251 | – | – | COC(=O)c1cnc2c(cnn2CC(Cl)c2ccccc2)c1NC1CC1 (stereo unspecified)
28 | 1260 | – | – | – | COc1cc(-c2ccccc2)nc2c1ccc(=O)n2C
29 | 316 | – | – | – | CC(=O)Nc1ccc2c(O)cc(-c3ccccc3)nc2n1
30 | 501 | – | – | – | CCOC(=O)c1cnc2c(cnn2CC(Cl)c2ccccc2)c1N1CCOCC1 (stereo unspecified)
31 | 63.1 | 63 | 4 | – | Cc1ccc(CCNc2c(C(=O)OCC3CC3)cnc3c2cnn3CC(Cl)c2ccccc2)cc1 (stereo unspecified)
32 | 316 | – | – | – | CCOc1ccc2c(OCC)cc(-c3ccccc3)nc2n1
33 | 126 | – | – | – | CCOC(=O)c1cnc2c(cnn2CC(Cl)c2ccccc2)c1NCc1ccccc1 (stereo unspecified)
34 | 6310 | – | – | – | COc1cc(-c2ccccc2)nc2nc(C)ccc12
35 | 50.1 | 48 | 26 | – | Cc1ccc(CCNc2c(C(=O)OC(C)C)cnc3c2cnn3CC(Cl)c2ccccc2)cc1 (stereo unspecified)
36 | 1260 | 1370 | – | – | CCCOC(=O)c1cnc2c(cnn2CC(Cl)c2ccccc2)c1NCc1ccccc1 (stereo unspecified)
37 | 39.8 | 44 | 13 | – | CC(C)OC(=O)c1cnc2c(cnn2CC(Cl)c2ccccc2)c1NCCc1ccccc1Cl (stereo unspecified)
38 | 126 | – | – | – | CCOC(=O)c1cnc2c(cnn2CC(Cl)c2ccccc2)c1NC1CC1 (stereo unspecified)
39 | 3980 | 4240 | 0 | – | COC(=O)c1cnc2c(cnn2CC(Cl)c2ccccc2)c1N1CCCC1 (stereo unspecified)
40 | 200 | 197 | 33 | – | CCC(C)OC(=O)c1cnc2c(cnn2CC(Cl)c2ccccc2)c1NC1CC1 (stereo unspecified)
41 | 126 | 130 | – | – | CCCOC(=O)c1cnc2c(cnn2CC(Cl)c2ccccc2)c1NCCc1ccccc1 (stereo unspecified)
42 | 5.01 | – | – | – | Cc1ccc2c(O)cc(-c3ccccc3)nc2n1
43 | 5010 | – | – | – | Cn1c(=O)ccc2c(O)cc(-c3ccccc3)nc21
44 | 39.8 | 41 | 27 | – | CC(C)OC(=O)c1cnc2c(cnn2CC(Cl)c2ccccc2)c1NCCc1ccc(Cl)cc1 (stereo unspecified)
45 | 100 | – | – | – | Cc1ccc2c(NN)cc(-c3ccccc3)nc2n1
46 | 50.1 | 48 | 54 | – | O=C(OCC1CC1)c1cnc2c(cnn2CC(Cl)c2ccccc2)c1NCCc1ccccc1 (stereo unspecified)
